# Measurements from ChEMBL document CHEMBL3997837, “Potent covalent inhibitors of bacterial urease identified by activity-reactivity profiling” (Bioorg Med Chem Lett, 2017).
# Where a name gives a salt, the structure may show the parent alone. Calls of active or inactive are those of the source. The calls are words filed in the database; no cut-off is given here.
# Assays:
# Sporosarcina pasteurii [1] = test: Time-dependent Sporosarcina pasteurii CCM 2056 urease assessed as reduction in ammonia production using urea as substrate by phenol-hypochlorite method
# [2] = Cytotoxicity against mouse BALB/3T3 cells assessed as inhibition of cell proliferation at 100 uM after 72 hrs by SRB assay relative to control; type: cell-based
# Summary of the method: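 Mouse BALB/3T3 cells were tested by SRB assay at a single concentration of 100, with the result given as percent inhibition of proliferation.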
# [3] = Inhibition of Sporosarcina pasteurii CCM 2056 urease assessed as reduction in ammonia production using urea as substrate measured for 120 mins by phenol-hypochlorite method
# [4] = Glutathione reactivity in pH 7.4 PBS measured after 6 to 36 hrs in presence of 1.375 mmol GSH by DTNB reagent based spectrophotometric method
# Summary of the method: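 Glutathione served as a model reactive-thiol compound. Unreacted GSH was quantified spectrophotometrically by a modified Ellman method, and reaction progress was followed over time up to 36 h.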
# Sporosarcina pasteurii [5] = test: Reversible inhibition of Sporosarcina pasteurii CCM 2056 urease assessed as reduction in ammonia production by measuring recovery of enzyme activity at 10 times IC50 preincubated for 60 mins followed by 100-fold dilution in to PBS containing urea as substrate by Berthelot colorimetric assay relative to control; set-up: Activity: scale not given: the % may be the effect or the level left
# [6] = Inhibition of Sporosarcina pasteurii CCM 2056 urease assessed as reduction in ammonia production by measuring initial state enzyme-inhibitor complex using urea as substrate measured for 120 mins by phenol-hypochlorite method
# [7] = Inhibition of Sporosarcina pasteurii CCM 2056 urease assessed as reduction in ammonia production by measuring steady state enzyme-inhibitor complex using urea as substrate measured for 120 mins by phenol-hypochlorite method
# Sporosarcina pasteurii [8] = test: Competitive inhibition of Sporosarcina pasteurii CCM 2056 urease assessed as reduction in ammonia production preincubated with enzyme followed by addition of varying levels of urea as substrate measured for 120 mins by Lineweaver-Burk plot analysis
# BALB/3T3 = test: Cytotoxicity against mouse BALB/3T3 cells assessed as reduction in cell proliferation after 72 hrs by SRB assay; type: cell-based; settings: balb/3t3, 72 h
# Summary of the method: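 Mouse BALB/3T3 fibroblasts were scored by SRB assay, with cytotoxicity given as LC50 values.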
# [9] = Inhibition of Proteus mirabilis 543 urease at pH 5.5 assessed as reduction in ammonia production using urea as substrate measured after 15 mins by NaOH-hypochlorite method
# Summary of the method: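 Intact Proteus mirabilis cells were tested at pH 5.5, matching physiological urine, with 5 mM urea. Inhibitors were added without preincubation, and IC50 was determined.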
# Proteus mirabilis = test: Inhibition of Proteus mirabilis 543 urease at pH 5.5 assessed as reduction in ammonia production using urea as substrate followed by substrate addition by NaOH-hypochlorite method; settings: TDE = time-dependent effect
# Papain (Carica papaya) [10] = target: T1, Papain (Carica papaya) (UniProt P00784); test: Inhibition of Carica papaya papain at 0.1 to 0.25 mM using BzArgOEt as substrate measured for 30 mins
# T1 sequence (whole entry): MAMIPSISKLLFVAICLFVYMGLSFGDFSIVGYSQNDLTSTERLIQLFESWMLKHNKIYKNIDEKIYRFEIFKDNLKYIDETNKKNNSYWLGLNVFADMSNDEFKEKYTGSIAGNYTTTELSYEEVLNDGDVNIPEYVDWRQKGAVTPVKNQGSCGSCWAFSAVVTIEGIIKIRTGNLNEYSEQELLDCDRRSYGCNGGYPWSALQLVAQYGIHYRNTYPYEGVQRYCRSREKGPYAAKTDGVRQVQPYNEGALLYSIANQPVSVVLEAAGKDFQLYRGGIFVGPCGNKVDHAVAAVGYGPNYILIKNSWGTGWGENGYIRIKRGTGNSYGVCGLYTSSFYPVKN
# [11] = Glutathione reactivity after 36 hrs in presence of 10 mM GSH by 1H NMR analysis
# [12] = Inhibition of Proteus mirabilis 543 urease at pH 5.5 assessed as reduction in ammonia production using urea as substrate preincubated for 120 mins followed by substrate addition measured after 15 mins by NaOH-hypochlorite method
# Summary of the method: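 Intact Proteus mirabilis cells were preincubated with inhibitors in PBS for 2 h, then tested at pH 5.5, matching urine acidity, with 5 mM urea. IC50 was determined.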
# Papain (Carica papaya) [13] = target: T1, Papain (Carica papaya); test: Inhibition of Carica papaya papain at 0.1 to 1 mM using BzArgOEt as substrate measured for 30 mins
# [14] = Glutathione reactivity up to 15 mins in presence of 10 mM GSH by 1H NMR analysis
Compound,TDI (Sporosarcina pasteurii [1]),Ki ([3]; read-out: Ki) [µM],K [4] [M⁻¹ s⁻¹],log K [4],Activity (Sporosarcina pasteurii [5]) [%],Ki ([6]; read-out: Ki) [µM],Ki ([7]; read-out: Ki) [µM],mode of inhibition (Sporosarcina pasteurii [8]),LC50 (BALB/3T3),further results
O=C1C=CCCC1,Active,0.766,0.37,1.35,27.2,22.8,0.267,Active,,"inhibition at 72 h, 100 µM [2]: 29.8%"
CCOC(=O)/C=C/C(=O)c1ccccc1,Active,3.96,2.18,2.12,30.2,29.2,1.21,Active,24.5 µM,
O=C1C=CCC1,Active,0.291,0.487,1.5,15.3,11.2,0.232,Active,86.5 µM,
O=C(O)/C=C/c1ccccc1 [CINNAMIC ACID],Active,21.5,< 1.67e-06,> -4,40.3,595,23,Active,,IC50 ([9]; read-out: IC50): 492 µM; inhibition (Proteus mirabilis): Tde; inhibition (Papain (Carica papaya) [10]): inactive; Drug metabolism [11]: Metabolite not detected; IC50 ([12]; read-out: IC50): 125 µM
COC(=O)/C=C/C1=CC(=O)CCC1,Active,0.694,0.0703,0.63,23.6,46.5,0.766,Active,,
CC(=O)NO [ACETOHYDROXAMIC ACID],,3.3,,,29.1,,,,,IC50 ([9]; read-out: IC50): 169 µM; IC50 ([12]; read-out: IC50): 91.4 µM
O=C(O)/C=C/C(=O)O [FUMARIC ACID],Active,36.5,5e-05,-2.52,39.7,432,37.1,Active,Non-Toxic,IC50 ([9]; read-out: IC50): 182 µM; inhibition (Proteus mirabilis): Tde; IC50 ([12]; read-out: IC50): 65.5 µM; inhibition (Papain (Carica papaya) [13]): inactive
O=C(O)C#CC(=O)O,Active,0.0425,0.000122,-2.14,10.9,3.95,0.0553,Active,Non-Toxic,IC50 ([9]; read-out: IC50): 326 µM; inhibition (Proteus mirabilis): Tde; IC50 ([12]; read-out: IC50): 88.6 µM; inhibition (Papain (Carica papaya) [13]): inactive
CCOC(=O)/C=C/c1ccccc1 [ETHYL CINNAMATE],,,1.21e-05,-3.14,,,,,,"IC50 [9]: Not Active; inhibition at 72 h, 100 µM [2]: 29.1%; inhibition (Proteus mirabilis): Tde; Ki [3]: Not Active; inhibition (Sporosarcina pasteurii [5]): inactive; Ki [6]: Not Active; Ki [7]: Not Active; IC50 [12]: Not Active"
CCOC(=O)/C=C/C(=O)O [ETHYL FUMARATE],Active,52.4,,,45.6,888,59.1,Active,,
CCOC(=O)C#CC(=O)OCC,Active,0.0102,,,8.8,0.852,0.00744,Active,,
CCOC(=O)/C=C/C(=O)OC(C)(C)C,Active,22.1,,,39.3,425,25.7,Active,,
Cc1ccc(C(=O)/C=C/C(=O)O)cc1,Active,6.36,0.333,1.3,32.7,77.1,6.64,Active,,"inhibition at 72 h, 100 µM [2]: 31.3%"
COC(=O)/C=C/C1=CC(=O)CC1,Active,0.285,0.166,0.998,16.7,16.7,0.316,Active,,"inhibition at 72 h, 100 µM [2]: 35.2%"
COC(=O)/C=C/C(=O)OC [DIMETHYL FUMARATE],Active,21.3,2.62,2.2,36.8,311,21.7,Active,39.7 µM,Drug metabolism [14]: Metabolite detected
CC(C)OC(=O)/C=C/C(=O)OC(C)C,Active,42.4,,,41.2,678,38.6,Active,,
Cc1ccc(/C=C/C(=O)O)cc1,Active,34.2,,,39.9,633,32.2,Active,,
O=C(O)/C=C/c1ccc([N+](=O)[O-])cc1,Active,11.9,,,35.8,323,15.7,Active,,
COC(=O)C#CC(=O)OC,Active,0.00977,6.47,2.59,9.2,0.973,0.0124,Active,29.8 µM,Drug metabolism [14]: Metabolite detected
CCCCOC(=O)/C=C/C(=O)OCCCC,Active,53.7,,,45.1,847,66.7,Active,,
